In ChEMBL document CHEMBL5715946 (Chem Biol, 2010):
Active and inactive are the calls of the source. The calls are words filed in the database; no cut-off is given here.

Experiments:
[1] = molecular target: Macrophage migration inhibitory factor (Rattus norvegicus, UniProt P30904); experiment: Inhibition of recombinant rat MIF expressed in Escherichia coli BL21 (DE3) assessed as reduction in tautomerase activity using L-dopachrome carboxy-methyl ester as substrate by spectrophotometry
In short: (§1)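 Purified recombinant rat MIF tautomerase assayed with purified L-dopachrome carboxy-methyl ester as substrate in pH 6.0 buffer; rate taken over the initial 30 s. Mean ± SD, n = 4.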

[2] = molecular target: Macrophage migration inhibitory factor (Rattus norvegicus) (UniProt P30904); experiment: Inhibition of recombinant rat MIF expressed in Escherichia coli BL21 (DE3) assessed as reduction in tautomerase activity at 30 uM using L-dopachrome carboxy-methyl ester as substrate by spectrophotometry relative to control; in short: as §1
Target sequence in this assay (P30904 2-115 limits assumed): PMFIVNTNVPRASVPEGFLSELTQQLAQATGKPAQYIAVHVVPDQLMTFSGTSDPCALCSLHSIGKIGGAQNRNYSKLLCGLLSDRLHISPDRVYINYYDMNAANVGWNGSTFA

[3] = system: Antioxidant response element; experiment: Induction of rat ARE activity expressed in rat H9c2 cells assessed as increase in ARE luciferase activity measured after 24 hrs by steady-glo luciferase Assay; format: cell-based
In short: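 H9c2 cells transiently transfected with pGL3-ARE-Luc or pGL3-mARE-Luc, compound exposure 24 hr, luciferase read by Steady-Glo. MEC2.0 is the concentration giving a doubling of luciferase activity. Mean ± SD, n = 4.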

[4] = molecular target: Macrophage migration inhibitory factor (Rattus norvegicus) (UniProt P30904); experiment: Inhibition of [3H]-BTZO-1 binding to recombinant rat C-terminal His-tagged MIF expressed in Escherichia coli BL21 (DE3) at 100 uM measured after 3 hrs by SPA relative to control
Target sequence in this assay (P30904 whole entry, looked up): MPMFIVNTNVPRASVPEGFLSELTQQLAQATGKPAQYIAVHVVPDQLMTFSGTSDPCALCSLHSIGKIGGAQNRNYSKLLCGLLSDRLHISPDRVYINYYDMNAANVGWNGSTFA

[5] = molecular target: Macrophage migration inhibitory factor (Rattus norvegicus) (UniProt P30904); experiment: Inhibition of [3H]-BTZO-1 binding to recombinant rat C-terminal His-tagged MIF expressed in Escherichia coli BL21 (DE3) measured after 3 hrs by SPA
Target sequence in this assay (P30904 whole entry, looked up): as above

[6] = molecular target: Macrophage migration inhibitory factor (Rattus norvegicus) (UniProt P30904); experiment: Binding affinity to recombinant rat MIF expressed in Escherichia coli BL21 (DE3) by chromatography
Target sequence in this assay (P30904 2-115 limits assumed): as the sequence (P30904 2-115 limits assumed) above

[7] = system: Cardiac muscle cell; experiment: Cytoprotective activity against serum deprivation-induced neonatal Wistar rat cardiomyocyte death assessed as increase in cell viability measured after 4 days by WST-8 assay; format: functional; settings: time 4 day
In short: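 Primary neonatal rat cardiomyocytes were isolated by proteinase digestion, with preplating to remove adherent non-myocytes. Death was induced by serum deprivation at low density (3×10^5 cells/ml) for 4 days with compound present. Viability was read by WST-8. MEC1.5 is the concentration giving a 50% rise in viability. n = 3.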

[8] = system: Rattus norvegicus; experiment: (§2) Cardioprotective effect against ischemia reperfusion injury in Wistar rat myocardial infarction model assessed as reduction in infarct size at 10 mg/kg, ip administered 1 hr prior to LAD occlusion and 2 and 8 hr after reperfusion and measured after 24 hrs by Evans blue dye based assay relative to control; format: functional; set-up: scale not given: the % may be the effect or the level left; settings: time 25 hrs
In short: (§3)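 Anaesthetized rats; LAD coronary occlusion 25 min followed by 24 hr reperfusion. Compound 10 mg/kg i.p. given 1 hr before occlusion and 2 and 8 hr after reperfusion; vehicle controls, n = 13. Area at risk given as % of LV, infarct size as % of area at risk. Mean ± SEM.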

[9] = system: Antioxidant response element; experiment: Induction of ARE activity in serum-deprived neonatal Wistar rat cardiomyocytes assessed as increase in GST Ya mRNA level up to 3 uM measured after 24 hrs by RT-qPCR analysis; format: cell-based; settings: Cardiomyocyte
In short: (§4)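 Neonatal rat cardiomyocytes exposed to samples or vehicle in M-199 with 1% penicillin-streptomycin, no serum, for 24 hr. GST Ya and HO-1 mRNA measured by real-time qPCR (mean ± SD, n = 3); protein by western blot with β-actin as control.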

[10] = system: Rattus norvegicus; experiment: as §2, with “area at risk” for “reduction in infarct size”, “(reference value: 46 +/- 3%)” for “relative to control”; format: functional; settings: time 25 hrs; in short: as §3
[11] = system: Antioxidant response element; experiment: Induction of ARE activity in serum-deprived neonatal Wistar rat cardiomyocytes assessed as increase in HO-1 mRNA level up to 3 uM measured after 24 hrs by RT-qPCR analysis; format: cell-based; settings: Cardiomyocyte; in short: as §4
[12] = system: Antioxidant response element; experiment: Induction of ARE activity in serum-deprived neonatal Wistar rat cardiomyocytes assessed as increase in GST Ya expression up to 400 nM measured after 24 hrs by Western blot analysis; format: cell-based; settings: Cardiomyocyte; in short: as §4
[13] = system: Antioxidant response element; experiment: Induction of ARE activity in serum-deprived neonatal Wistar rat cardiomyocytes assessed as increase in HO-1 expression up to 400 nM measured after 24 hrs by Western blot analysis; format: cell-based; settings: Cardiomyocyte; in short: as §4
[14] = molecular target: Macrophage migration inhibitory factor (Rattus norvegicus) (UniProt P30904); experiment: Binding affinity to MIF in Wistar rat isolated heart by chromatography; format: tissue-based
Target sequence in this assay (P30904 2-115 limits assumed): as above

[15] = molecular target: Macrophage migration inhibitory factor (Rattus norvegicus) (UniProt P30904); experiment: Induction of MIF-stimulated ARE activity in rat H9c2 cells assessed as increase in HO-1 expression at 3 uM incubated for 6 hrs by RT-qPCR analysis; format: cell-based
Target sequence in this assay (P30904 2-115 limits assumed): as above

[16] = system: Antioxidant response element; experiment: Induction of rat ARE activity expressed in MIF-stimulated rat H9c2 cells assessed as increase in ARE luciferase activity at 1 uM measured after 24 hrs by steady-glo luciferase Assay; format: cell-based
In short: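 H9c2 cells transiently transfected with pGL3-ARE-Luc (rat GST Ya ARE) or mutant-ARE control plasmid, then treated with rMIF with or without 1 μM compound for 24 hr. Luciferase by Steady-Glo; mean ± SD, n = 4.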

[17] = molecular target: Macrophage migration inhibitory factor (Rattus norvegicus) (UniProt P30904); experiment: Induction of MIF-stimulated ARE activity in rat H9c2 cells assessed as increase in GST Ya expression at 3 uM incubated for 24 hrs by RT-qPCR analysis; format: cell-based
Target sequence in this assay (P30904 2-115 limits assumed): as above

[18] = molecular target: Macrophage migration inhibitory factor (Rattus norvegicus) (UniProt P30904); experiment: Binding affinity to MIF in Wistar rat isolated heart by SPR analysis; format: tissue-based
In short: (§5)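 BTZO-12-type sensor chip probed with rat heart protein; bound protein recovered by microrecovery elution, then identified by silver staining and by western blot with anti-MIF antibody.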
Target sequence in this assay (P30904 2-115 limits assumed): as above

[19] = molecular target: Macrophage migration inhibitory factor (Rattus norvegicus) (UniProt P30904); experiment: Binding affinity to rat C-terminal His-tagged MIF expressed in Escherichia coli BL21 (DE3) by SPR analysis
In short: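 Sensor chip carrying immobilized BTZO-12; MIF (wild type or point mutants) passed over it and specific binding monitored by surface plasmon resonance.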

[20] = molecular target: Macrophage migration inhibitory factor (Rattus norvegicus) (UniProt P30904); experiment: Binding affinity to MIF in Wistar rat isolated heart by Western blot analysis; format: tissue-based; in short: as §5
[21] = molecular target: Macrophage migration inhibitory factor (Rattus norvegicus) (UniProt P30904); experiment: Binding affinity to MIF in Wistar rat isolated heart by silver staining based assay; format: tissue-based; in short: as §5

Chain of Macrophage migration inhibitory factor (P30904 2-115 limits assumed): as above

COC(=O)CC1CC(c2ccc(O)cc2)=NO1 (stereo not drawn)
IC50 [1]: 68 µM | inhibition [2]: 30% | MEC2 [3]: > 30 µM | inhibition [4]: 12%

CCCCC/C=C/C=C1/C(=O)C=C[C@@H]1C/C=C\CCCC(=O)O
IC50 [1]: 3.7 µM | MEC2 [3]: 7.3 µM | IC50 [5]: 3.6 µM

Cc1cc(C)c2sc(-c3cccc(CCCOCCC(=O)O)n3)nc(=O)c2c1
Activity [6]: inactive | MEC2 [3]: > 10 µM | MEC1.5 [7]: >1000 nM

O=C(O)CCOCCCc1cccc(-c2nc(=O)c3cccnc3s2)n1
Activity [6]: inactive | MEC2 [3]: > 10 µM | MEC1.5 [7]: >1000 nM

O=C(O)CCc1cccc(-c2nc(=O)c3ccccc3s2)n1
Activity [8]: 45% | inhibition [2]: 14% | Activity [3]: Dose-Dependent Effect | MEC2 [3]: 2.3 µM | Activity [9]: Active | Activity [10]: 48% | Activity [11]: Active | Activity [12]: Active | Activity [13]: Active | MEC1.5 [7]: 39 nM

O=C(O)CCOCCCc1cccc(-c2nc(=O)c3ccccc3s2)n1
Activity [14]: Active | Activity [6]: Active | MEC2 [3]: 2.2 µM | MEC1.5 [7]: 53 nM

Cc1cc(C)c2sc(-c3ccccn3)nc(=O)c2c1
MEC2 [3]: > 10 µM | MEC1.5 [7]: >1000 nM

O=C(O)CCOCCCc1ccc(-c2nc(=O)c3ccccc3s2)nc1
Activity [14]: Active | Activity [6]: Active | MEC2 [3]: 1.6 µM | MEC1.5 [7]: 39 nM

O=c1nc(-c2ccccn2)sc2ncccc12
inhibition [2]: 5% | MEC2 [3]: > 10 µM | MEC1.5 [7]: >1000 nM

Cc1cccc2c(=O)nc(-c3ccccn3)sc12
Activity [15]: inactive | inhibition [2]: 6% | MEC2 [3]: > 10 µM | Activity [16]: inactive | Activity [12]: inactive | Activity [17]: inactive | Activity [13]: inactive | MEC1.5 [7]: >1000 nM

O=C(O)CCOCCCc1cccc(C2NC(=O)c3ccccc3S2)n1 (stereo not drawn)
Activity [6]: inactive | MEC2 [3]: > 10 µM | MEC1.5 [7]: >1000 nM

O=c1nc(-c2cccnc2)sc2ccccc12
inhibition [2]: 12% | MEC2 [3]: 0.8 µM | MEC1.5 [7]: 39 nM

C[S@+]([O-])CCCCN=C=S
MEC2 [3]: 4.4 µM

Cc1cccc2c(=O)nc(-c3cccc(C(=O)NCCCCCCN)n3)sc12
Activity [18]: inactive | MEC2 [3]: > 10 µM | Activity [19]: inactive

NCCCCCCNC(=O)c1cccc(-c2nc(=O)c3ccccc3s2)n1
Activity [18]: Active | Activity [20]: Active | MEC2 [3]: 1.1 µM | Activity [21]: Active | Activity [19]: Active

O=C1NC(c2ccccn2)Sc2ccccc21 (stereo not drawn) [BTZO-4]
inhibition [2]: 3% | MEC2 [3]: > 10 µM | MEC1.5 [7]: >1000 nM

CC(C)(C)c1cc(O)ccc1O [E319]
IC50 [1]: > 30 µM | MEC2 [3]: 5.7 µM | IC50 [5]: 1.1 µM

C[S@@+]([O-])CCCCN=C=S [L-SULFORAPHANE]
IC50 [1]: 4.4 µM | IC50 [5]: 25 µM

Cc1c(C)c2c(c(C)c1O)CCC(C)(C(=O)O)O2 (stereo not drawn) [TROLOX]
MEC1.5 [7]: 160000 nM
